ChEMBL document CHEMBL4017520, “Discovery, Structure-Activity Relationship, and Antiparkinsonian Effect of a Potent and Brain-Penetrant Chemical Series of Positive Allosteric Modulators of Metabotropic Glutamate Receptor 4” (J Med Chem, 2017)

Target: Metabotropic glutamate receptor 4 (Homo sapiens, UniProt Q14833)
Assay: Positive allosteric modulation of recombinant human mGlu4 receptor expressed in HEK293 cells co-expressing chimeric Gi/Gq protein assessed as fold shift in glutamate-induced calcium flux at 3 uM preincubated for 10 mins followed by glutamate addition measured for 3 mins by Fluo4-AM dye based fluorescence assay
Type: functional, cell-based
In short: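 HEK-293 cells transiently co-transfected by electroporation with human mGluR4 and chimeric Gi/Gq (GqTOP) were cultured 24 h, FCS-starved 3 h, then loaded 1 h 30 min with 1 μM Fluo4-AM in HBSS/20 mM HEPES buffer containing probenecid and 0.1% BSA. Compound was added for 10 min, then glutamate (10 or 20 concentrations over 4.5 logs), read 3 min (ex 485/em 525 nm). The fold change in glutamate potency with vs without compound gives the shift.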

Chain of Metabotropic glutamate receptor 4 (Q14833 whole entry): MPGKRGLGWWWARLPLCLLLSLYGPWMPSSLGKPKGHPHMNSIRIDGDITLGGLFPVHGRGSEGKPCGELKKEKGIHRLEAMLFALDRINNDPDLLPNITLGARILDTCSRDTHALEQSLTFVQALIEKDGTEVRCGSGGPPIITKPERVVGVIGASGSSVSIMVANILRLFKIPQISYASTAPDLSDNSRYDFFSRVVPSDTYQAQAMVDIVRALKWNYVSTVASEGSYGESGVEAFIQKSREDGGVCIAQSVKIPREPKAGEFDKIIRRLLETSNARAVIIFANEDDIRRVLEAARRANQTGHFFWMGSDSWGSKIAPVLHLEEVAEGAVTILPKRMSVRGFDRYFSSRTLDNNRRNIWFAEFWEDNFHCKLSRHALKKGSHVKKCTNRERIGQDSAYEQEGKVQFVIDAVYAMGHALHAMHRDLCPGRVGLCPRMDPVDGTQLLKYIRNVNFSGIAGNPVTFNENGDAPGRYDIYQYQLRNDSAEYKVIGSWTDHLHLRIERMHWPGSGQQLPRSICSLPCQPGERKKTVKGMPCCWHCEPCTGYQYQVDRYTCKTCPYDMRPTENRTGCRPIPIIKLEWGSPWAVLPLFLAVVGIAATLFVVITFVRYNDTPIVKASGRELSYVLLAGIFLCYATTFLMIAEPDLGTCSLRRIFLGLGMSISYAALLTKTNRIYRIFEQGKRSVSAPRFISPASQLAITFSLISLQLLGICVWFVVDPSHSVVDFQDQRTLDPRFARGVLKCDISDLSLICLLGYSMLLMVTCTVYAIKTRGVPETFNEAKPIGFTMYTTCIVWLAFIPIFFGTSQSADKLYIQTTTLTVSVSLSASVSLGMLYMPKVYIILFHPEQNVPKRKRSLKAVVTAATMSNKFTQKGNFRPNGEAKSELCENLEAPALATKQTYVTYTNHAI

fold change (FC): 10
SMILES: O/N=c1\cc(-c2cc3cccn3cn2)oc2ccc(OCCN3CCOCC3)cc12
